Usually T/C stands for the ratio of treated to control. Usually half-life stands for how long it takes for the measured level to halve. A higher half-life goes with slow loss.

For series [1], the system named is L1210. The experiment in a line: In vivo activity against murine L1210 tumor system at the dose of 60 mg/kg, activity expressed as TDS; 6/6. The series is classed as functional, Mus musculus. The procedure, abridged:
(§1)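 L1210 lymphocytic leukemia: ascitic fluid with ca. 10^6 cells injected ip into CD2F1 mice. Dosing started 24 h after inoculation and was repeated daily for five doses in total, from solutions or suspensions made fresh each day. Toxicity day survivors were scored on day 5. Body weight difference is day 5 minus day 1. %T/C is based on median survival time versus controls.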

The nature of series [2]: In vivo activity against murine M5076 tumor system at the dose of 60 mg/kg, activity expressed as body weight difference; T-C. The series is classed as functional, Mus musculus.
The subject of series [3] is L1210. The experiment in a line: In vivo activity against murine L1210 tumor system at the dose of 36 mg/kg, activity expressed as body weight difference; T-C. The class given is functional, Mus musculus. The procedure, abridged:
as §1

Series [4] can be described thus: Effect of Ionic strength on carbamate hydrolysis in acetonitrile-water at 0.05 M buffer concentration, pH 7.4,25 degree C. The series is classed as ADME. The procedure, abridged: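 Bis-carbamate in acetonitrile–0.05 M phosphate buffer (1:1), pH 7.4, 25 °C, at varied ionic strength. Loss of bis-carbamate HPLC peak area tracked over time. Pseudo-first-order kobs taken from the ln(area0/areat) vs time slope.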

Series [5] is described as follows: Effect of phosphate buffer on carbamate hydrolysis in acetonitrile-water at the concentration of 0.025 M on pH 7.4, 25 degree C. The class given is ADME. In a few lines: (§2)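 Bis-carbamate in acetonitrile–water (1:1), 25 ± 0.1 °C. Citrate buffer at pH 3.0 or phosphate buffer at pH 7.4, at 0.01, 0.025 or 0.05 M, ionic strength 0.136 (KCl). Kinetics followed by HPLC as the decrease in bis-carbamate peak area. The regression slope of ln(area0/areat) vs time gave pseudo-first-order kobs. Duplicates averaged.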

Series [6] concerns P388. The experiment in a line: In vivo activity against P388 Lymphocytic Leukemia in CD2F1 mice at the dose of 50 mg/kg, activity expressed as body weight difference; T-C. The series is classed as functional, Mus musculus. The procedure, abridged: (§3)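 CD2F1 mice were inoculated with ascitic fluid holding ca. 10^6 P388 cells. Drug was given daily from 24 h after inoculation, from solutions or suspensions made fresh each day, some as a saline suspension. TDS is survivors/initial animals on day 5. BWD is body weight on day 5 minus day 1. %T/C compares median survival of treated and control mice.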

Series [7] is described as follows: Effect of phosphate buffer on carbamate hydrolysis in acetonitrile-water at the concentration of 0.01 M on pH 7.4, 25 degree C. The class given is ADME. In a few lines: as §2
Series [8] is described as follows: Effect of pH on carbamate hydrolysis in 0.05 M buffer concentration at the pH 3.0, 25 degree C. The class given is ADME. The procedure, abridged:
(§4)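 Bis-carbamate in acetonitrile–water (1:1; buffer added to a 0.5 mg/mL acetonitrile solution), 0.05 M buffer, ionic strength 0.136 (KCl), 25 ± 0.1 °C. Buffers: phosphate pH 2.0; citrate pH 3.0–3.5; succinate pH 4.0; acetate pH 5.0; phosphate pH 6.0–8.0; borate pH 9.0; carbonate pH 10.0. HPLC bis-carbamate peak-area loss, ln(area0/areat) vs time slope = kobs. Duplicates averaged.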

The nature of series [9]: Effect of pH on carbamate hydrolysis in 0.05 M buffer concentration at the pH 9.0, 25 degree C. The series is classed as ADME. The procedure, abridged: as §4
A short description of series [10]: In vivo activity against murine M5076 tumor system at the dose of 100 mg/kg, activity expressed as %T/C. The class given is functional, Mus musculus. In a few lines: (§5)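 M5076: ascitic fluid with ca. 10^6 cells inoculated ip into CD2F1 mice. Dosing started 24 h after inoculation and was then given every 4 days for four doses in total, from solutions or suspensions made fresh each day. Toxicity day survivors were scored on day 5. Body weight difference is day 14 minus day 1. %T/C is based on median survival time versus controls.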

A short description of series [11]: In vivo activity against murine M5076 tumor system at the dose of 36 mg/kg, activity expressed as body weight difference; T-C. The series is classed as functional, Mus musculus. In a few lines:
as §5

Series [12] is described as follows: Half life at the ionic strength. The class given is ADME.
Series [13] in a line: Effect of pH on carbamate hydrolysis in 0.05 M buffer concentration at the pH 7.4, 25 degree C. The series is classed as ADME. In a few lines: as §4
The nature of series [14]: In vivo activity against murine M5076 tumor system at the dose of 21.6 mg/kg, activity expressed as TDS; 10/10. The series is classed as functional, Mus musculus. In a few lines:
as §5

Series [15] deals with P388. Briefly: In vivo activity against P388 Lymphocytic Leukemia in CD2F1 mice at the dose of 100 mg/kg, activity expressed as KE. The class given is functional, Mus musculus.
Series [16] in a line: In vivo activity against murine M5076 tumor system at the dose of 60 mg/kg, activity expressed as KE. The class given is functional, Mus musculus.
Series [17] in a line: Effect of pH on the hydrolysis of pyridinium Moity in 0.05 M buffer concentration at the pH 7.0. The class given is ADME. The procedure, abridged: (§6)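 Pyridinium salt in 0.05 M phosphate buffer, pH 6.0–8.0 (set by pH meter), ionic strength 0.25 M, 25 °C. Decrease in the pyridinium UV absorbance maximum followed over time to give pseudo-first-order kobs and half-life.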
Series [18] in a line: Effect of phosphate buffer on the hydrolysis of alpha Fluoropyridinium Moity at the concentration of 0.10M, pH 6.5, 25 degree C. The class given is ADME. The procedure, abridged:
(§7)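 α-Fluoropyridinium hydrolysis to pyridone in phosphate buffer at 0.02, 0.05 or 0.10 M, pH 6.5 or 8.0, ionic strength […] °C. Pyridinium UV absorbance maximum followed with time to give pseudo-first-order kobs and half-life.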

The subject of series [19] is L1210. The experiment in a line: In vivo activity against murine L1210 tumor system at the dose of 50 mg/kg, activity expressed as TDS; 5/6. The series is classed as functional, Mus musculus. The procedure, abridged: as §1
Series [20] can be described thus: Effect of Ionic strength (0.50 M NaCl)on the hydrolysis of pyridinium Moity in 0.02 M buffer concentration, pH 7.4,25 degree C. The class given is ADME. In a few lines: (§8)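 Pyridinium salt in 0.02 M phosphate buffer, pH 7.4, 25 °C, with NaCl varied 0.10–1.0 M. Loss of the pyridinium chromophore's UV absorbance maximum (conversion to pyridone) followed over time. Pseudo-first-order kobs and half-life derived from that decay.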

Series [21] in a line: Effect of Ionic strength (0.25 M NaCl)on the hydrolysis of pyridinium Moity in 0.02 M buffer concentration, pH 7.4,25 degree C. The series is classed as ADME. The procedure, abridged:
as §8

The nature of series [22]: Effect of phosphate buffer on the hydrolysis of alpha Fluoropyridinium Moity at the concentration of 0.10M, pH 8.0, 25 degree C. The class given is ADME. In a few lines:
as §7

For series [23], the system named is P388. The experiment in a line: In vivo activity against P388 Lymphocytic Leukemia in CD2F1 mice at the dose of 100 mg/kg, activity expressed as body weight difference. The class given is functional, Mus musculus. In a few lines: as §3
The nature of series [24]: In vivo activity against murine M5076 tumor system at the dose of 25 mg/kg, activity expressed as TDS; 10/10. The class given is functional, Mus musculus. The procedure, abridged: as §5
Series [25] can be described thus: Effect of pH on the hydrolysis of pyridinium Moity in 0.05 M buffer concentration at the pH 7.4. The class given is ADME. In a few lines:
as §6

The subject of series [26] is L1210. The experiment in a line: In vivo activity against murine L1210 tumor system at the dose of 25 mg/kg, activity expressed as TDS; 6/6. The series is classed as functional, Mus musculus. In a few lines: as §1
The nature of series [27]: In vivo activity against murine M5076 tumor system at the dose of 50 mg/kg, activity expressed as %T/C. The series is classed as functional, Mus musculus.
In series [28] the test system is P388. The experiment in a line: In vivo activity against P388 Lymphocytic Leukemia in CD2F1 mice at the dose of 100 mg/kg, activity expressed as TDS; 1/6. The series is classed as functional, Mus musculus. In a few lines: as §3
The nature of series [29]: Effect of pH on the hydrolysis of pyridinium Moity in 0.05 M buffer concentration at the pH 8.0. The series is classed as ADME. The procedure, abridged:
as §6

Structures are written as SMILES. Several values for one entry are separate records, joined by “and”; a condition that tells them apart may be missing. Equal entries are not always repeated.

For the molecule `CC(C)NC(=O)OCc1c(COC(=O)NC(C)C)c(-c2ccn(C)c(=O)c2)n2c1CCC2`, the TDS with L1210 [1] is reported as 6; in [14], 10. Further, the BWD in series [2] is 0.9 g; in the series with L1210 [3], -0.3 g; with P388 [6], -0.6 g; in [11], 1.8 g. Also, the K obs in series [4] was 0.013 min⁻¹ and 0.0124 min⁻¹ and 0.008 min⁻¹; in series [5], 0.0134 min⁻¹; in series [7] it was 0.0133 min⁻¹; in series [8], 0.0304 min⁻¹; in [9], 0.0129 min⁻¹; in series [13], 0.013 min⁻¹. The same molecule yielded a T/C in series [10] of 122%. The T1/2 in series [12] is 55.89 min and 86.65 min. In series [12], the half-life is 53.5 min. The KE is 0.69 in the series on P388 [15] and -1.79 in [16].

For `CC(C)NC(=O)OCc1c(COC(=O)NC(C)C)c(-c2cc[n+](C)c(F)c2)n2c1CCC2.[I-]`, the K obs in series [17] amounted to 0.0208 min⁻¹; in series [18], 0.0138 min⁻¹; in series [20], 0.011 min⁻¹; in series [21], 0.02 min⁻¹; in series [22], 0.036 min⁻¹; in series [25], 0.0337 min⁻¹. The same molecule gave a K obs in [29] of 0.052 min⁻¹. For the same molecule, the TDS with L1210 [19] worked out at 5; in [24] it was 10; in the series on L1210 [26] it was 6; in the series with P388 [28], 1. This molecule displayed a BWD in the series on P388 [23] of -7.6 g. In [27], this molecule registered a T/C of 118%.
